Only some compounds are listed: those with a hit (about 2.6% of all), similar ones and a draw of the others.
NadD block = inhibitors of S. aureus NadD, primary screen, biochemical, colorimetric, uHTS; AID 602399, 2012; purified NadD enzyme, colorimetric absorbance read-out; hit rate 0.78% among 360,000; inhibition, % at 20 µM; in the data active = inhibition above about 26%
ABHD5-PLIN5 inh = ABHD5-PLIN5 interaction inhibitors, primary screen, cell lysate, split luciferase complementation, luminescence | Perilipin-5 (Homo sapiens) + 1-acylglycerol-3-phosphate O-acyltransferase ABHD5 (Homo … | Split G. princeps luciferase complementation, 4 h | inhibition, % at 4 µM | hit rate 0.78% among 360,000 | AID 602281, 2012;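 active = inhibition above the mean inhibition across every tested compound plus 3 SD, cut at about 22% in these data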;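 note: 0% = DMSO only wells and the 100% control is not disclosed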
Target sequence (Q00G26 whole entry, looked up): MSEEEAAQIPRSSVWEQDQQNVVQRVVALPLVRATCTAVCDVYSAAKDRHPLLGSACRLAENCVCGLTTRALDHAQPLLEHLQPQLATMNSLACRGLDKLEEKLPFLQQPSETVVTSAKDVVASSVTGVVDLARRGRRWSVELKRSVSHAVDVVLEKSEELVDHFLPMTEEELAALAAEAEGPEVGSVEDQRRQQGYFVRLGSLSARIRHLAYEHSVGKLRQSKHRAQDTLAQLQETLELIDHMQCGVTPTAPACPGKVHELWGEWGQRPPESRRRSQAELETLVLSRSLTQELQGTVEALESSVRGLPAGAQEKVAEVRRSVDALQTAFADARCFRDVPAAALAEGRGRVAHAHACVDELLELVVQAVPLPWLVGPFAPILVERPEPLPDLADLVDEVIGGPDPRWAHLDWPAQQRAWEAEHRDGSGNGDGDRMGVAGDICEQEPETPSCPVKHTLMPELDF
Target sequence (Q8WTS1 whole entry, looked up): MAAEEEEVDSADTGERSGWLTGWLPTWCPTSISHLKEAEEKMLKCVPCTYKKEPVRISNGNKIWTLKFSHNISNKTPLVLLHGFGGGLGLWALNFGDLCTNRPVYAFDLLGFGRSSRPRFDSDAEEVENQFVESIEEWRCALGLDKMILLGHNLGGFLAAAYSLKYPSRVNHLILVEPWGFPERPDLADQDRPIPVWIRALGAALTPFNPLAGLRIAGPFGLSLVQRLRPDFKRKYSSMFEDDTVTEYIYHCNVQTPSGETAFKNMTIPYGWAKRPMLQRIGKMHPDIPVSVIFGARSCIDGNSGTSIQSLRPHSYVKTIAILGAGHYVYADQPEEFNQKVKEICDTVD
core dimer inh = inhibitors of HCV core protein dimerization, primary screen, biochemical, TR-FRET, high-throughput; inhibition, % at 5 µM; AID 1899, 2009; hit rate 0.33% among 300,000; TR-FRET GST/Flag-core106 dimerization, 1536-well;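 active = inhibition above the mean of all tested compounds plus 3 SD, set per screening campaign, cut at about 45% in these data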
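Assay system: GST-tagged and Flag-tagged HCV core protein residues 1-106 / Times: compound-protein-antibody incubation 4 h at 22.5 °C / Signal: time-resolved FRET, ex 340 nm, em 617 and 671 nm / Evaluation: % inhibition based on acceptor/donor emission ratio / Benchmarks: wells lacking GST-core106 and wells with excess unlabelled core106 / Repeats: singlicate, one well per compound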
rCAG RNA binder = binders of r(CAG) RNA repeats, primary screen, biochemical, fluorescence; inhibition, % at 3 µM; hit rate 1.3% among 370,000; r(CAG) RNA repeat, TO-PRO-1 dye displacement fluorescence;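 active = inhibition above the plate cutoff, the mean of all test compounds on that plate plus 3 SD, cut at about 35% in these data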;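 note: 0% = DMSO alone and 100% = 100 µM mitoxantrone as full dye displacement; higher means more dye released from RNA so lower well fluorescence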
ABHD5-PLIN5 conf = ABHD5-PLIN5 interaction inhibitors, confirmation, biochemical, luminescence | inhibition, % at 4 µM | hit rate 67% among 2,200 | AID 651612, 2012 | shares compounds with ABHD5-PLIN5 inh; in the data active = inhibition above about 23%;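 note: 0% = DMSO vehicle wells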
HNF4 counter = HNF4 dimerization inhibitors, counter-screen for ABHD5-PLIN5 interaction inhibitor project, biochemical, split-luciferase complementation, luminescence | hit rate 77% among 2,200 | shares compounds with ABHD5-PLIN5 inh | inhibition, % at 4 µM | AID 651674, 2012;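 active = mean inhibition across replicate wells exceeding the computed hit threshold, cut at about 13% in these data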;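 note: light from luciferase halves that rejoin when HNF4 fusion proteins dimerize; 0% = DMSO only wells and the 100% control is not given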
Active calls of the source: *.

Results for O=[N+]([O-])/C=C/c1c(Cl)cccc1Cl ?
NadD block: 9.3; ABHD5-PLIN5 inh: 22.2*; rCAG RNA binder: 3.6

What do the screens show for `COC(=O)C1=C(c2ccc3ccccc3c2)C[C@@H]2CC[C@H]1N2C(=O)N1CCC(C)CC1`?
NadD block: -2.0; ABHD5-PLIN5 inh: 0.2

What do the screens show for `COc1ccc(CN2C(=O)NC(=O)/C(=C\c3cc(OC)c(OC)c(OC)c3)C2=O)cc1`?
NadD block: 1.0; ABHD5-PLIN5 inh: 11.3; core dimer inh: 5.0; rCAG RNA binder: 20.6

What do the screens show for `C=C1[C@H]2C[C@H]3[C@H]4N5C[C@]6(C)CCC[C@]47[C@H]([C@H]2O)[C@]3(C[C@]5(O)[C@H]67)[C@@H]1O`?
NadD block: -0.1; ABHD5-PLIN5 inh: 0.7; core dimer inh: 0.1; rCAG RNA binder: -1.9

Results for CCc1nnc(NS(=O)(=O)c2ccc(N=Cc3c(O)n(-c4ccc(Cl)cc4)c(=O)[nH]c3=O)cc2)s1 ?
NadD block: 0.2; ABHD5-PLIN5 inh: 30.2*; core dimer inh: -0.8; rCAG RNA binder: 10.0; ABHD5-PLIN5 conf: 7.4; HNF4 counter: 15.9*

How did OC12ONC(c3ccccn3)C1N1CCC2CC1 (configuration not stated) do in these assays?
NadD block: 0.6; ABHD5-PLIN5 inh: 51.8*; core dimer inh: -8.1; rCAG RNA binder: -9.4; ABHD5-PLIN5 conf: 2.3; HNF4 counter: 25.0*

How did CCOc1ccc(N2C(=O)NC(=O)/C(=C\c3cc(OC)c(OC)cc3[N+](=O)[O-])C2=O)cc1 do in these assays?
NadD block: 8.9; ABHD5-PLIN5 inh: 7.0; core dimer inh: 2.7

Results for N#CCCn1cc(C=C2C(=O)NC(=O)NC2=O)c(-c2ccccc2)n1 ?
NadD block: 7.3; ABHD5-PLIN5 inh: 23.4*; core dimer inh: 0.2; rCAG RNA binder: -2.0; ABHD5-PLIN5 conf: 51.3*; HNF4 counter: 84.4*

Results for CCOC(=O)[C@]12Cc3cc(C)ccc3[C@H]1N(C1CCCCC1)C(=O)c1cc(OC)ccc12 ?
NadD block: 4.8; ABHD5-PLIN5 inh: 61.3*; rCAG RNA binder: 4.4; ABHD5-PLIN5 conf: 43.5*; HNF4 counter: 53.6*

What do the screens show for `COC(=O)c1nc(-c2ccc3c(n2)C(=O)C(N)=C(OC)C3=O)c(N)c(-c2ccc(OC)c(OC)c2O)c1C`?
NadD block: 8.4; ABHD5-PLIN5 inh: 25.1*; core dimer inh: 2.7; rCAG RNA binder: 33.6; ABHD5-PLIN5 conf: -16.1; HNF4 counter: 14.3*

Results for C=C(C=O)CC1CC(O)[C@]2(C)OC3CC4OC5C[C@]6(C)O[C@]7(C)CCC8OC9C[C@]%10(C)OC%11C(C)=CC(=O)OC%11CC%10OC9C[C@@H](C)C8OC7CC6O[C@]5(C)CC5OC5C4OC3CC2O1 (some centres not stated) ?
NadD block: -10.0; ABHD5-PLIN5 inh: 22.1*; core dimer inh: 48.8*

What do the screens show for `Cc1ccccc1N1CCN(C2CCCN(C(=O)Cc3c(C)noc3C)C2)CC1` (configuration not stated)?
NadD block: -2.6; ABHD5-PLIN5 inh: 1.3; core dimer inh: -3.1; rCAG RNA binder: -7.4

How did Cc1ccc(CN2CCCC(C(=O)c3sccc3C)C2)o1 (configuration not stated) do in these assays?
NadD block: 2.9; ABHD5-PLIN5 inh: 9.2; core dimer inh: 3.1; rCAG RNA binder: -4.3

Results for COc1cc(/C=C/[N+](=O)[O-])ccc1O ?
NadD block: -0.6; ABHD5-PLIN5 inh: 69.5*; core dimer inh: -7.1; rCAG RNA binder: 15.6; ABHD5-PLIN5 conf: 86.1*; HNF4 counter: 93.0*

What do the screens show for `CC1=CC2/C=C(\C)CCC(O)C(O)/C=C/C(=O)C23C(=O)NC(CC(C)C)C3C1C` (configuration not stated)?
NadD block: 3.6; ABHD5-PLIN5 inh: 65.0*; core dimer inh: -5.1; ABHD5-PLIN5 conf: 90.4*; HNF4 counter: 102.8*

How did CN1C(=O)C(=Cc2cccnc2)C(=O)N(C)C1=O do in these assays?
NadD block: -2.2; ABHD5-PLIN5 inh: 26.6*; core dimer inh: 0.5; rCAG RNA binder: -2.3; ABHD5-PLIN5 conf: 37.4*; HNF4 counter: 49.1*

Results for O=C1NC(=O)C(=Cc2ccc(Cl)cc2)C(=O)N1 ?
NadD block: 18.9; ABHD5-PLIN5 inh: 27.1*; rCAG RNA binder: 2.0; ABHD5-PLIN5 conf: 75.8*; HNF4 counter: 74.8*

How did CCOC(=O)[C@]12Cc3cc(OC)ccc3[C@H]1N(Cc1ccccc1)C(=O)c1ccccc12 do in these assays?
NadD block: -16.5; ABHD5-PLIN5 inh: -10.4; rCAG RNA binder: -2.3

What do the screens show for `N#Cc1ncc(N=Cc2ccc(N(CCCl)CCCl)cc2)s1`?
NadD block: -0.6; ABHD5-PLIN5 inh: -7.9; rCAG RNA binder: 3.1

Results for O=c1[nH]c(=S)n(C2CC2)c(O)c1C=NCC1CCCO1 (configuration not stated) ?
NadD block: -7.5; ABHD5-PLIN5 inh: 2.6; core dimer inh: 3.8; rCAG RNA binder: -3.4

What do the screens show for `Oc1ccccc1/C=N/NP(=S)(c1ccccc1)c1ccccc1`?
NadD block: -7.2; ABHD5-PLIN5 inh: -5.0; core dimer inh: 3.1; rCAG RNA binder: 6.3

What do the screens show for `O=C(O)c1ccc(-n2c(O)c(/C=C3\C=Nc4ccccc43)c(=O)[nH]c2=O)cc1`?
NadD block: -6.2; ABHD5-PLIN5 inh: 28.5*; core dimer inh: -6.9; rCAG RNA binder: -0.9; ABHD5-PLIN5 conf: 31.5*; HNF4 counter: 53.8*

How did O=S(=O)(c1ccccc1)N1CC1c1ccccc1 (configuration not stated) do in these assays?
NadD block: -0.7; ABHD5-PLIN5 inh: -2.7; core dimer inh: -1.8; rCAG RNA binder: 0.9

How did N#CC(C#N)=NNc1ccc(-n2ccc(C(F)(F)F)n2)cc1 do in these assays?
NadD block: -5.9; ABHD5-PLIN5 inh: 57.5*; core dimer inh: -0.2; rCAG RNA binder: 31.9; ABHD5-PLIN5 conf: 83.4*; HNF4 counter: 70.8*

How did O=C1CC(=O)N(c2ccccc2F)C(=O)N1 do in these assays?
NadD block: -5.7; ABHD5-PLIN5 inh: 23.2*; core dimer inh: -1.4; rCAG RNA binder: 0.8; ABHD5-PLIN5 conf: 11.8; HNF4 counter: 69.8*

How did CCN1C(=O)CC(c2cccnc2)=Nc2ccccc21 do in these assays?
NadD block: -3.7; ABHD5-PLIN5 inh: -5.7; core dimer inh: 0.3; rCAG RNA binder: -3.1

How did NC(Cc1cc(O)c(O)cc1O)C(=O)O (configuration not stated) do in these assays?
core dimer inh: 30.0

How did COc1cc(N)c(Cl)cc1C(=O)NC1CN2CCC1CC2 (configuration not stated) do in these assays?
core dimer inh: 0.4

Results for O=C1NC(=O)N(CCc2ccc(F)cc2)C(=O)/C1=C/c1cccs1 ?
NadD block: 16.8; ABHD5-PLIN5 inh: -12.6; core dimer inh: 1.4; rCAG RNA binder: 27.8

High-throughput results from PubChem.
